Results taken from ChEMBL document CHEMBL2401732, “Evaluation of adenine as scaffold for the development of novel P2X3 receptor antagonists” (Eur J Med Chem, 2013).
Substitutions are numbered along the chain they refer to. Calls of active or inactive are those of the source. The rule behind the calls is not given here.

Experiments:
[1] = target: T1, P2X purinoceptor 3 (Rattus norvegicus) (UniProt P49654); assay: Antagonist activity at rat recombinant P2X3 receptor expressed in HEK293T cells assessed as desensitization of alpha,beta-methyleneATP-induced current at 100 uM after 20 secs by patch clamp technique; format: cell-based; details: HEK-293T
T1 sequence (whole entry): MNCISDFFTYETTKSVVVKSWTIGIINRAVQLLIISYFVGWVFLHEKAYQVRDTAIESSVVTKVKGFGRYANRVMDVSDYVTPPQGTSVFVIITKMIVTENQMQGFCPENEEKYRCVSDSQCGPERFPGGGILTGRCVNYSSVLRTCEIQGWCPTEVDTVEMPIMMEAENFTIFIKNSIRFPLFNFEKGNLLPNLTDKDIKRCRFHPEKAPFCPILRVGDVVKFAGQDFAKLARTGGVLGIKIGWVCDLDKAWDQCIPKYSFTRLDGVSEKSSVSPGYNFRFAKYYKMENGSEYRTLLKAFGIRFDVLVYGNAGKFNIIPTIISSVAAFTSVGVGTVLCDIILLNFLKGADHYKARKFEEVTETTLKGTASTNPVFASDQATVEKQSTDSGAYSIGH
How it was run: (§1)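 HEK 293T cells transiently co-transfected by calcium phosphate with pEGFP and pcDNA3-P2X3 (rat or human, 1:1), used 24 or 48 h later. GFP-positive cells whole-cell clamped at -60 mV, room temperature, CsCl pipette solution, HEPES-buffered bath pH 7.4. Control response averaged over ≥3 pulses of 100 μM α,β-meATP (2 s, 5 min apart). Compound applied 20 s before agonist. Screening at 100 μM, then 100–0.3 μM. Peak % inhibition computed; Hill fits of dose–inhibition data, n = 6–14 cells.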

[2] = target: T1, P2X purinoceptor 3 (Rattus norvegicus); assay: Antagonist activity at rat recombinant P2X3 receptor expressed in HEK293T cells assessed as desensitization of alpha,beta-methyleneATP-induced current at 100 uM after 20 secs by patch clamp technique relative to control; format: cell-based; design: scale not given: the % may be the effect or the level left; details: HEK-293T; how it was run: as §1
[3] = target: T1, P2X purinoceptor 3 (Rattus norvegicus); assay: Antagonist activity at rat recombinant P2X3 receptor expressed in HEK293T cells assessed as desensitization of alpha,beta-methyleneATP-induced current at 10 uM after 20 secs by patch clamp technique; format: cell-based; details: HEK-293T; how it was run: as §1
[4] = target: T2, P2X purinoceptor 3 (Homo sapiens) (UniProt P56373); assay: Antagonist activity at human recombinant P2X3 receptor expressed in HEK293T cells assessed as desensitization of alpha,beta-methyleneATP-induced current at 100 uM after 20 secs by patch clamp technique; format: cell-based; details: HEK-293T, 1 uM, in the assay text read “at 1 uM” for “at 100 uM”; how it was run: as §1
T2 sequence (whole entry): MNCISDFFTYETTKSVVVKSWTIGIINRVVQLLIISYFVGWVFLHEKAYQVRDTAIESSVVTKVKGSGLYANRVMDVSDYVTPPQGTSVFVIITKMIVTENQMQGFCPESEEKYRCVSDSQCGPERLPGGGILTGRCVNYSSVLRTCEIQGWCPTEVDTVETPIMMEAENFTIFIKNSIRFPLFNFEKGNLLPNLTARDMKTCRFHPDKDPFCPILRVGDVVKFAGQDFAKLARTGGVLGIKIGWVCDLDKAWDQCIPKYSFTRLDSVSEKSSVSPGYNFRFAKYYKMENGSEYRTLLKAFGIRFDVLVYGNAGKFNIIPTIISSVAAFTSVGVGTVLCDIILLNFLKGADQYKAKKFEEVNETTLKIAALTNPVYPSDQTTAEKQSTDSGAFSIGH

[5] = target: T3, P2X purinoceptor 3 (Mus musculus) (UniProt Q3UR32); assay: Antagonist activity at P2X3 receptor in C57Bl/6 wild type mouse trigeminal ganglion sensory neurons assessed as desensitization of alpha,beta-methyleneATP-induced current at 100 uM after 20 secs by patch clamp technique; format: tissue-based
T3 sequence (whole entry): T1 sequence (whole entry) with L144R, R202K, A377T
How it was run: (§2)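 Native P2X3 in trigeminal ganglion neurons from C57Bl/6 mice (P10–14), dissociated with trypsin/collagenase/DNAse at 37 °C for 12 min and cultured 24 h. Small/medium neurons whole-cell voltage clamped at -60 mV, room temperature. Pipette KCl-based with ATP–Mg/GTP–Li, pH 7.2. Compound superfused 20 s, then 2 s pulse of 100 μM α,β-meATP. % inhibition = 100×(1−I2/I1) from peak currents.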

[6] = target: T1, P2X purinoceptor 3 (Rattus norvegicus); assay: Antagonist activity at rat recombinant P2X3 receptor expressed in HEK293T cells assessed as desensitization of alpha,beta-methyleneATP-induced current at 100 uM after 6 mins of compound wash out by patch clamp technique; format: cell-based; details: HEK-293T
How it was run: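 Rat P2X3 in transfected HEK 293T cells, whole-cell clamp at -60 mV. After 20 s compound application and a 2 s pulse of 100 μM α,β-meATP, the cell was washed for 6 min. Recovery was assessed as the peak current to a repeat agonist pulse, compared with the control peak.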

[7] = target: T3, P2X purinoceptor 3 (Mus musculus); assay: Antagonist activity at P2X3 receptor in C57Bl/6 wild type mouse trigeminal ganglion sensory neurons assessed as desensitization of alpha,beta-methyleneATP-induced current at 1 uM after 20 secs by patch clamp technique; format: tissue-based; how it was run: as §2
[8] = target: T1, P2X purinoceptor 3 (Rattus norvegicus); assay: Antagonist activity at rat recombinant P2X3 receptor expressed in HEK293T cells assessed as desensitization of alpha,beta-methyleneATP-induced current at 1 uM after 20 secs by patch clamp technique; format: cell-based; details: HEK-293T; how it was run: as §1
P2X purinoceptor 3 = target: T4, P2X purinoceptor 3 (Rattus norvegicus, UniProt P49654); assay: Antagonist activity at rat recombinant P2X3 receptor expressed in HEK293T cells assessed as desensitization of alpha,beta-methyleneATP-induced current after 20 secs by patch clamp technique; format: cell-based, HEK-293T; how it was run: as §1
T4 sequence (P49654 whole entry): T1 sequence (whole entry)

[9] = target: T1, P2X purinoceptor 3 (Rattus norvegicus); assay: Antagonist activity at rat recombinant P2X3 receptor expressed in HEK293T cells assessed as desensitization of alpha,beta-methyleneATP-induced current at 0.3 uM after 20 secs by patch clamp technique; format: cell-based; details: HEK-293T; how it was run: as §1

Structure (SMILES)	inhibition [1]	inhibition [3]	inhibition [8]	IC50 (P2X purinoceptor 3)	inhibition [9]	also measured
COc1cc(Cn2cnc3c(Cl)nc(N)nc32)c(C(C)C)cc1OC	27%	–	–	–	–	Activity [2]: 6%
CNc1nc(N)nc2c1ncn2Cc1cc(OC)c(OC)cc1C(C)C	71%	–	–	–	–	–
COc1cc(Cn2cnc3nc(N)nc(N)c32)c(C(C)C)cc1OC	23%	–	–	–	–	–
COc1cc(C(C)C)c(Cn2cnc3nc(N)nc(N)c32)cc1I	–	43%	–	–	–	–
CNc1nc(N)nc2c1ncn2Cc1cc(I)c(OC)cc1C(C)C	98%	76%	41%	1.74 µM	22%	inhibition [4]: 29%; inhibition [5]: Active; Activity [6]: inactive; inhibition [7]: 37%
COc1cc(C(C)C)c(Cn2cnc3c(OC)nc(N)nc32)cc1I	50%	–	–	–	–	–
COc1cc(C(C)C)c(Cn2cnc3c(N)nc(N)nc32)cc1I	93%	78%	35%	2.23 µM	23%	–
COc1cc(Cn2cnc3c(N)nc(N)nc32)c(C(C)C)cc1OC	82%	36%	8%	18.6 µM	–	Activity [6]: inactive
COc1cc(C(C)C)c(Cn2cnc3c(NC4CCCC4)nc(N)nc32)cc1I	58%	60%	51%	–	45%	–
COc1cc(Cn2cnc3nc(N)nc(Cl)c32)c(C(C)C)cc1OC	19%	–	–	–	–	–
